According to ChEMBL document CHEMBL1134398, “Synthesis, structure-activity relationships, and pharmacokinetic profiles of nonpeptidic difluoromethylene ketones as novel inhibitors of human chymase” (J Med Chem, 2001):
Each block holds one compound with its values, some of them ahead of it. The source made the active and inactive calls. The calls are words filed in the database; no cut-off is given here.

Assays:
Chymase = molecular target: T1, Chymase (Homo sapiens, UniProt P23946); assay: In vitro inhibitory activity was determined against human heart chymase
T1 sequence (P23946 whole entry): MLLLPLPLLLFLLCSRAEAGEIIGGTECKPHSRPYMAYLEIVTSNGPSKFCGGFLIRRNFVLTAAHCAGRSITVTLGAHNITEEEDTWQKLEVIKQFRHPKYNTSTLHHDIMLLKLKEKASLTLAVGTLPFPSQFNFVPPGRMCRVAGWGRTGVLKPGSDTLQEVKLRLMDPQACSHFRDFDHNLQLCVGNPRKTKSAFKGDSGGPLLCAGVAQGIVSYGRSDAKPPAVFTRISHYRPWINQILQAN

[1] = The selectivity was determined for chymotrypsin to that of chymase
[2] = Maximum plasma concentration after oral administration to dogs at a dose of 10 mg/kg; format: ADME, organism-based, Canis lupus familiaris; set-up: dose 10 mg/kg, route oral; details: dog
In short: (§1)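 10 mg/kg by gavage to fasted male rats (suspension 10 mg/mL, 0.5% HPMC) or male beagles (solution 2.5 mg/mL, DMSO–PEG-400–1 M HCl–saline 2:38:10:50), n=3. Plasma sampled up to 24 h, assayed by LC–MS/MS. Cmax and Tmax taken from measured values. BA = (AUCpo×dose iv)/(AUCiv×dose po)×100, using 1 mg/kg iv.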

[3] = molecular target: Prothrombin (Homo sapiens) (UniProt P00734); assay: Inhibitory activity against human plasma thrombin (10 uM); No inhibition; format: cell-free
[4] = Pharmacokinetic parameter AUC after oral administration to rats; format: ADME, organism-based; details: rat, in vivo; in short: as §1
[5] = (§2) Steady state volume of distribution was determined; format: ADME, organism-based, Canis lupus familiaris; details: dog, in vivo; read-out: Vdss
In short: (§3)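 Male Sprague–Dawley rats (204–222 g) and male beagles (11.4–12.5 kg), n=3 each, fasted 18 h before and 4 h after dosing. Plasma sampled up to 24 h, quantified by LC–MS/MS with internal standard. AUC 0–infinity.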

[6] = Plasma administration to dogs; format: ADME, organism-based, Canis lupus familiaris; details: dog; in short: as §3
Mast cell protease 9 = molecular target: T2, Mast cell protease 9 (Mus musculus, UniProt O35164); assay: Inhibitory activity against mouse peritoneal chymase
T2 sequence (O35164 whole entry): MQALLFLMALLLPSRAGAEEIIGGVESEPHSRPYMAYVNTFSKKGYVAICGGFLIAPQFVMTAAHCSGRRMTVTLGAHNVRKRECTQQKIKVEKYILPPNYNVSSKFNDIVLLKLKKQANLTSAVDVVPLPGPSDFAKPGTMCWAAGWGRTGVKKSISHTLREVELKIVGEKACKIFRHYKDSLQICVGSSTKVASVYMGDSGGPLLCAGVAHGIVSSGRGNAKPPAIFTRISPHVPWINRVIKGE
In short: (§4)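 Chymotrypsin-type assay: purified enzyme hydrolyzes succinyl-Ala-Ala-Pro-Phe-p-nitroanilide, with p-nitroaniline release followed at 405 nm. Ki derived, as means ± SEM of three independent experiments. Human heart chymase was a purified preparation.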

Cathepsin G = molecular target: T3, Cathepsin G (Homo sapiens, UniProt P08311); assay: Inhibitory activity against human cathepsin G; in short: as §4
T3 sequence (P08311 whole entry): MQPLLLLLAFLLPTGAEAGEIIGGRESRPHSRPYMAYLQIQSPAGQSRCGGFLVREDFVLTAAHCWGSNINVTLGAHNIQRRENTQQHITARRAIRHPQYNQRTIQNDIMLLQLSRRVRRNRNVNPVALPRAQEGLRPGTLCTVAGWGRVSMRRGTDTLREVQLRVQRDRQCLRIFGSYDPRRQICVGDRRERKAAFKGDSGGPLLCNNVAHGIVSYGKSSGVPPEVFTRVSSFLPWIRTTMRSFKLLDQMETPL

[7] = molecular target: Angiotensin-converting enzyme (Homo sapiens) (UniProt P12821); assay: Inhibitory activity against human angiotensin I converting enzyme (10 uM); No inhibition
[8] = Time to reach Cmax after oral administration to rats; format: ADME, organism-based; details: rat, in vivo; in short: as §1
[9] = Pharmacokinetic parameter AUC after intravenous administration to rats; format: ADME, organism-based; details: rat, in vivo; in short: as §3
[10] = Plasma administration to rats; format: ADME, organism-based; details: rat; in short: as §3
[11] = Time to reach Cmax after oral administration to dogs; format: ADME, organism-based, Canis lupus familiaris; details: dog, in vivo; in short: as §1
[12] = Pharmacokinetic parameter AUC after oral administration to dogs; format: ADME, organism-based, Canis lupus familiaris; details: dog, in vivo; in short: as §1
[13] = as §2; format: ADME, organism-based; details: rat, in vivo; read-out: Vdss; in short: as §3
[14] = Bioavailability administered orally at a dose of 10 mg/kg to dogs; format: ADME, organism-based, Canis lupus familiaris; details: dog, in vivo, po, read-out: BA; in short: as §1
[15] = molecular target: T4, Neutrophil elastase (Homo sapiens) (UniProt P08246); assay: Inhibitory activity against human leukocyte elastase (10 uM); No inhibition
T4 sequence (whole entry): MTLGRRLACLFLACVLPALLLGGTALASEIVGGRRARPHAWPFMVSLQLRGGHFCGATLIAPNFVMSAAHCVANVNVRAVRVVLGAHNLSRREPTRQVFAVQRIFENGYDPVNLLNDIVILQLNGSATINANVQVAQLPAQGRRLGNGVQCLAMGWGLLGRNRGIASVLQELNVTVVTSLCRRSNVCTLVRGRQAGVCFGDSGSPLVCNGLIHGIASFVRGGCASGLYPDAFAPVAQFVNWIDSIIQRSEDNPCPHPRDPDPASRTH

[16] = Half life was evaluated after intravenous administration to rats; format: ADME, organism-based; details: rat, in vivo; in short: as §3
[17] = Bioavailability administered orally at a dose of 10 mg/kg to rats; format: ADME, organism-based; details: rat, in vivo, po, read-out: BA; in short: as §1
[18] = Pharmacokinetic parameter AUC after intravenous administration to dogs; format: ADME, organism-based, Canis lupus familiaris; details: dog, in vivo; in short: as §3
[19] = Half life was evaluated after intravenous administration to dogs; format: ADME, organism-based, Canis lupus familiaris; details: dog, in vivo; in short: as §3
[20] = Maximum plasma concentration after oral administration to rats; format: ADME, organism-based; set-up: route oral; details: rat; in short: as §1

Chain of Angiotensin-converting enzyme (Homo sapiens) (P12821 whole entry): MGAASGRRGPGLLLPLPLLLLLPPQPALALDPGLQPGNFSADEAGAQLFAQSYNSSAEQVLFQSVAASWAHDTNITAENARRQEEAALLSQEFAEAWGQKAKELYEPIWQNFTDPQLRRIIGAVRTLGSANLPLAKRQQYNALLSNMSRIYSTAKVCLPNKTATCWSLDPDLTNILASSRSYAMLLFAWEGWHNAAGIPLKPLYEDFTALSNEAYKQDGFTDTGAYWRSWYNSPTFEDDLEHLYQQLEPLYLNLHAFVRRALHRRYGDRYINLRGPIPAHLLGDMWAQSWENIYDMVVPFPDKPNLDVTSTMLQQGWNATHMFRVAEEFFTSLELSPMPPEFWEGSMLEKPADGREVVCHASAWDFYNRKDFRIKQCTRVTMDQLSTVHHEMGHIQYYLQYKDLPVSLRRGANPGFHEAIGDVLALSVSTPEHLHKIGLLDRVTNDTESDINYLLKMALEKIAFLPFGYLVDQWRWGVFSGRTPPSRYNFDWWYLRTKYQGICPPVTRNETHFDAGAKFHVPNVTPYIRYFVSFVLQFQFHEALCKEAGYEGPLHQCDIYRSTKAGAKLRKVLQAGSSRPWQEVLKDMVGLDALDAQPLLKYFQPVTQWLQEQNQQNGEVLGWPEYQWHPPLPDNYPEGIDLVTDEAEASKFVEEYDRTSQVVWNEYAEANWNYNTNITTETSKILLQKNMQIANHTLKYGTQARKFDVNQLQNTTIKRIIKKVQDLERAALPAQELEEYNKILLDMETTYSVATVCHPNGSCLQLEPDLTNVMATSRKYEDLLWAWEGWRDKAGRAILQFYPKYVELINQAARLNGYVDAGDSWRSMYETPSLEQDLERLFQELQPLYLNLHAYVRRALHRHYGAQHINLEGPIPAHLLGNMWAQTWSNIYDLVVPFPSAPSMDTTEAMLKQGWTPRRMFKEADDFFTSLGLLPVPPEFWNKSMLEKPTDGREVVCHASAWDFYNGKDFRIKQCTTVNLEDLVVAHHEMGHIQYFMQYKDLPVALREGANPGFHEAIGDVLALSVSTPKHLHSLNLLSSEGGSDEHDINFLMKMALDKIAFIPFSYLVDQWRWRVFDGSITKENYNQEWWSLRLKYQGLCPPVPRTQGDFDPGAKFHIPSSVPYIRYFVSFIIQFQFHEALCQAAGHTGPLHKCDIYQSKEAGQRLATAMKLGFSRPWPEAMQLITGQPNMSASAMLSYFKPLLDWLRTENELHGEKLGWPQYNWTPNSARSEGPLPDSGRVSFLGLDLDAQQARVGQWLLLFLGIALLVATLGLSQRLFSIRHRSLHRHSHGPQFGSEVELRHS

Compound: Nc1cnc(-c2ccccc2)n(CC(=O)NC(Cc2ccccc2)C(=O)C(F)(F)C(=O)NCc2ccccc2)c1=O (stereo unspecified)
Ki (Chymase): 32.5 nM

Compound: Nc1cnc(-c2cccc(F)c2)n(CC(=O)NC(Cc2ccccc2)C(=O)C(F)(F)C(=O)NCc2ccccc2)c1=O (stereo unspecified)
Ki (Chymase): 15.7 nM

Compound: Cc1cccc(-c2ncc(N)c(=O)n2CC(=O)NC(Cc2ccccc2)C(=O)C(F)(F)C(=O)NCc2ccccc2)c1 (stereo unspecified)
Selectivity [1]: 114
Ki (Chymase): 16.9 nM

Compound: COc1cccc(-c2ncc(N)c(=O)n2CC(=O)NC(Cc2ccccc2)C(=O)C(F)(F)C(=O)NCc2ccccc2)c1 (stereo unspecified)
Ki (Chymase): 13.8 nM

Compound: Cc1cccc(-c2ncc(N)c(=O)n2CC(=O)NC(Cc2ccccc2)C(=O)C(F)(F)C(=O)Nc2cccc(C(=O)O)c2)c1 (stereo unspecified)
Ki (Chymase): 9.7 nM

Compound: Cc1cccc(-c2ncc(N)c(=O)n2CC(=O)NC(Cc2ccccc2)C(=O)C(F)(F)C(=O)NCC(=O)N2CCCCCC2)c1 (stereo unspecified)
Ki (Chymase): 3.56 nM

Compound: Nc1cnc(-c2ccncc2)n(CC(=O)NC(Cc2ccccc2)C(=O)C(F)(F)C(=O)NCc2ccccc2)c1=O (stereo unspecified)
Ki (Chymase): 84.7 nM

Compound: Cc1cccc(-c2ncc(N)c(=O)n2CC(=O)NC(Cc2ccccc2)C(=O)C(F)(F)C(=O)Nc2ccc(C(=O)O)cc2)c1 (stereo unspecified)
Ki (Chymase): 16.6 nM

Compound: Nc1cnc(-c2ccc(F)cc2)n(CC(=O)NC(Cc2ccccc2)C(=O)C(F)(F)C(=O)NCc2ccccc2)c1=O (stereo unspecified)
Selectivity [1]: 7.45
Ki (Chymase): 440 nM

Compound: CCNC(=O)CNC(=O)C(F)(F)C(=O)C(Cc1ccccc1)NC(=O)Cn1c(-c2cccc(C)c2)ncc(N)c1=O (stereo unspecified)
Ki (Chymase): 7.71 nM

Compound: CCN(CC)C(=O)CNC(=O)C(F)(F)C(=O)C(Cc1ccccc1)NC(=O)Cn1c(-c2cccc(C)c2)ncc(N)c1=O (stereo unspecified)
Ki (Chymase): 9.32 nM

Compound: Cc1cccc(-c2ncc(N)c(=O)n2CC(=O)NC(Cc2ccccc2)C(=O)C(F)(F)C(=O)NCC(=O)N2CCCCC2)c1 (stereo unspecified)
Ki (Chymase): 10.2 nM

Compound: Nc1cnc(-c2cccc(Cl)c2)n(CC(=O)NC(Cc2ccccc2)C(=O)C(F)(F)C(=O)NCc2ccccc2)c1=O (stereo unspecified)
Cmax [2]: 7320 ng/mL
NI [3]: inactive
AUC [4]: 12100 ng·h/mL
Vd [5]: 0.257 L/kg
clearance [6]: 3.25 mL/min/kg
Ki (Mast cell protease 9): 1260 nM
Ki (Cathepsin G): 1390 nM
NI [7]: inactive
Tmax [8]: 1.3 h
AUC [9]: 7330 ng·h/mL
clearance [10]: 2.28 mL/min/kg
Tmax [11]: 0.7 h
AUC [12]: 18500 ng·h/mL
Vd [13]: 0.369 L/kg
bioavailability [14]: 32%
NI [15]: inactive
half-life [16]: 2.1 h
bioavailability [17]: 17%
AUC [18]: 5720 ng·h/mL
half-life [19]: 1.4 h
Cmax [20]: 1520 ng/mL

Compound: CCN(CC)C(=O)CCNC(=O)C(F)(F)C(=O)C(Cc1ccccc1)NC(=O)Cn1c(-c2cccc(C)c2)ncc(N)c1=O (stereo unspecified)
Ki (Chymase): 33.7 nM

Compound: Nc1cnc(-c2cccnc2)n(CC(=O)NC(Cc2ccccc2)C(=O)C(F)(F)C(=O)NCc2ccccc2)c1=O (stereo unspecified)
Ki (Chymase): 74.3 nM

Compound: Cc1cccc(-c2ncc(N)c(=O)n2CC(=O)NC(Cc2ccccc2)C(=O)C(F)(F)C(=O)NCc2cccnc2)c1 (stereo unspecified)
Ki (Chymase): 28.9 nM

Next, values leading:

Ki (Chymase): > 10000 nM
Compound: CCOC(=O)C(F)(F)C(=O)C(Cc1ccccc1)NC(=O)Cn1c(-c2cccc(C)c2)ncc(N)c1=O (stereo unspecified)

Ki (Chymase): 13.3 nM
Compound: Cc1cccc(-c2ncc(N)c(=O)n2CC(=O)NC(Cc2ccccc2)C(=O)C(F)(F)C(N)=O)c1 (stereo unspecified)

Ki (Chymase): 50.6 nM
Compound: Cc1cccc(-c2ncc(N)c(=O)n2CC(=O)NC(Cc2ccccc2)C(=O)C(F)(F)F)c1 (stereo unspecified)

Ki (Chymase): 489 nM
Compound: Cc1cccc(-c2ncc(N)c(=O)n2CC(=O)NC(Cc2ccccc2)C(=O)C(F)(F)C(=O)N(C)C)c1 (stereo unspecified)

Ki (Chymase): 10.2 nM
Compound: COC(=O)CNC(=O)C(F)(F)C(=O)C(Cc1ccccc1)NC(=O)Cn1c(-c2cccc(C)c2)ncc(N)c1=O (stereo unspecified)

Ki (Chymase): 18.5 nM
Compound: CCCCCNC(=O)C(F)(F)C(=O)C(Cc1ccccc1)NC(=O)Cn1c(-c2cccc(C)c2)ncc(N)c1=O (stereo unspecified)

Ki (Chymase): 90.7 nM
Compound: CNC(=O)C(F)(F)C(=O)C(Cc1ccccc1)NC(=O)Cn1c(-c2cccc(C)c2)ncc(N)c1=O (stereo unspecified)

Selectivity [1]: 120
Ki (Chymase): 12 nM
Compound: Cc1cccc(-c2ncc(N)c(=O)n2CC(=O)NC(Cc2ccccc2)C(=O)C(F)(F)C(=O)NCC(N)=O)c1 (stereo unspecified)

Ki (Chymase): > 10000 nM
Compound: Cc1cccc(-c2ncc(N)c(=O)n2CC(=O)NC(Cc2ccccc2)C(=O)C(F)(F)C(=O)O)c1 (stereo unspecified)

Ki (Chymase): 16.9 nM
Compound: Cc1cccc(-c2ncc(N)c(=O)n2CC(=O)NC(Cc2ccccc2)C(=O)C(F)(F)C(=O)NCC(=O)O)c1 (stereo unspecified)

Selectivity [1]: 62.2
Ki (Chymase): 23 nM
Compound: Cc1cccc(-c2ncc(N)c(=O)n2CC(=O)NC(Cc2ccccc2)C(=O)C(F)(F)C(=O)NCCC(=O)O)c1 (stereo unspecified)
